The text below walks through data of ChEMBL document CHEMBL1145443, “Thiosemicarbazones of formyl benzoic acids as novel potent inhibitors of estrone sulfatase” (J Med Chem, 2007).

Active and inactive are the calls of the source. No cut-off for these calls is given here. A value given as a limit tells only on which side of the number the result lay.

Data set [1] is described as follows: Dissociation constant, pKa of the compound. Type of data set: physicochemical.
Another data set addresses T1, Steryl-sulfatase (Homo sapiens, UniProt P08842).
T1 sequence (P08842 whole entry): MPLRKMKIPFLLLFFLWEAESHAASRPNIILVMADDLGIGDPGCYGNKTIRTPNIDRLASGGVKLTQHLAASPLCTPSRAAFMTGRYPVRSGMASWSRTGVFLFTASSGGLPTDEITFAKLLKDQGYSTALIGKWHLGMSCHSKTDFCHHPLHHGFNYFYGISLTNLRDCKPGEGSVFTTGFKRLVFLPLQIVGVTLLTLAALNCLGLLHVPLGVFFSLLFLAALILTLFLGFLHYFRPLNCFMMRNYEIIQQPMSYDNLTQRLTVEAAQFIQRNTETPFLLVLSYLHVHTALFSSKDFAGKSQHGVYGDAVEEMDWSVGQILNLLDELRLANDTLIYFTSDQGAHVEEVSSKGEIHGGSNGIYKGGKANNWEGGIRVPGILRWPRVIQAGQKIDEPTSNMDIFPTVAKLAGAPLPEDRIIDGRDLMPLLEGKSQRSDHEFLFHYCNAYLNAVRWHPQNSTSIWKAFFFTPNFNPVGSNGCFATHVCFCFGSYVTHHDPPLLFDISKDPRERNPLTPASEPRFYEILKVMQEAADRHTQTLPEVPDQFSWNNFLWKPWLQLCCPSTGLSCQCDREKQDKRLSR
Description: (§1) Inhibition of Estrone sulfatase in human placental microsome. More on the design: species or system Placenta.

Data set [2] concerns the target T2, Steryl-sulfatase (Homo sapiens) (UniProt P08842).
T2 sequence (whole entry): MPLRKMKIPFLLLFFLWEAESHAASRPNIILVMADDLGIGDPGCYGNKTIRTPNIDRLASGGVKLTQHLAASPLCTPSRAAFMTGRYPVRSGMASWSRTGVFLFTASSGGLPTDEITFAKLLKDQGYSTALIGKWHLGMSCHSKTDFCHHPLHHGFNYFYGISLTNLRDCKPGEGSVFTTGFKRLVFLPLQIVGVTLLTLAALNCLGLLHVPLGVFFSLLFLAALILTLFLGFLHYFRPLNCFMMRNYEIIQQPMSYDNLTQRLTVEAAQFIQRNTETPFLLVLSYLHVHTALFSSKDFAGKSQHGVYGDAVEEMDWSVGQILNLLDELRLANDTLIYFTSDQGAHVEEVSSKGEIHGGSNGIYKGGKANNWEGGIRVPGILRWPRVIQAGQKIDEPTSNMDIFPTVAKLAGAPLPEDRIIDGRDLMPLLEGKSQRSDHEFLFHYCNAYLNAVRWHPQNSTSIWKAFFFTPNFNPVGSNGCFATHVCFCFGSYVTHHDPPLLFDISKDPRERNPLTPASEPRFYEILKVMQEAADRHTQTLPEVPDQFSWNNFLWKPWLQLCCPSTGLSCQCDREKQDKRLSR
The data set is described as §1. The settings on record: Placenta.

A further data set relates to HeLa. Description: Growth inhibition of HeLa cells. Type of data set: functional, cell-based. Particulars: Homo sapiens.
The test system of another data set is K562. The data set can be described thus: Growth inhibition of K562 cells. Type of data set: functional, cell-based. The settings on record: Homo sapiens.
Another data set is filed under the species Gallus gallus. Description: Acute toxicity in chick embryo after 72 to 96 hrs by hen's fertile egg screening test. In kind it is organism-based. The settings on record: chicken, in vivo. Summed up: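 Fifteen-day-old fertile hen's egg embryos received compound through the air cell. Deaths were scored 72-96 h after treatment, and an LD50 was derived in mg/kg.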

Data set [3] deals with Estrone sulfatase (Homo sapiens). Description: Activity of Estrone sulfatase in human placental microsome. The settings on record: Placenta.

One may read the pKa as the pH at which an ionisable group is half protonated. A lower pKa goes with a group that gives up its proton readily. By IC50 is commonly meant the point on the concentration scale where inhibition reaches its midpoint. Lower therefore signals higher potency. What is called Km is the substrate concentration at which the rate is half of its maximum.

For the molecule `Cc1ccc(/C=N/NC(=S)NC2CCCCC2)c(C(=O)O)c1O`, the pKa in data set [1] was determined as 4.3.
`O=C(O)c1ccccc1/C=N/NC(=S)Nc1ccccc1` gave an IC50 against Steryl-sulfatase greater than 100 µM.
Molecule `O=C(O)c1ccccc1/C=N/NC(=S)NC1CCCCC1` returned a pKa in data set [1] of 6.4.
`COc1ccc(/C=N/NC(=S)NC2CCCCC2)c(C(=O)O)c1OC` came in with an IC50 against Steryl-sulfatase greater than 100 µM.
On to `O=C(O)c1ccccc1/C=N/NC(=S)NC1CC1`, for which the IC50 against Steryl-sulfatase is greater than 100 µM.
Turning to `CCCCCCNC(=S)N/N=C/c1ccccc1C(=O)O`, the outcome in data set [2] was inactive.
Regarding `O=C(O)c1cccc(/C=N/NC(=S)NC2CCCCC2)c1`, the pKa in data set [1] came to 5.4.
`CCCCNC(=S)N/N=C/c1cccc(C(=O)O)c1` came in with an IC50 against Steryl-sulfatase of 58 µM.
Turning to `S=C(N/N=C/c1cccc(-c2nnn[nH]2)c1)NC1CCCCC1`, the pKa in data set [1] was determined as 5.2.
`O=C(O)c1ccc(O)c(/C=N/NC(=S)NC2CCCCC2)c1`: the IC50 with HeLa and with K562 was greater than 50 µg/mL throughout. Also, in data set [1], the pKa stood at 5.8. Also, the Activity in the data set filed under Gallus gallus is greater than 100 mg/kg.
For the molecule `O=C(O)c1cc(/C=N/NC(=S)NC2CCCCC2)ccc1O`, the IC50 in the data set on HeLa and in the data set with K562 was greater than 50 µg/mL throughout. The pKa in data set [1] worked out at 4.2. Also, the Activity in the data set listed under Gallus gallus was greater than 50 mg/kg.
The molecule `OB(O)c1ccccc1/C=N/NC(=S)NC1CCCCC1` yielded a pKa in data set [1] of 7.7. Moreover, the IC50 on Steryl-sulfatase was greater than 100 µM.
In data set [1], `Oc1cccc(/C=N/NC(=S)NC2CCCCC2)c1` gave a pKa of 10.2.
In the case of `O=C(O)c1cccc(/C=N/NC(=S)NC2CCCCC2)c1O`, the IC50 with HeLa and in the data set with K562 was greater than 50 µg/mL each time. The molecule also came in with a pKa in data set [1] of 3.8. For the same molecule, in the data set filed under Gallus gallus, the Activity is greater than 50 mg/kg.
`CCCCCCNC(=S)N/N=C/c1cccc(C(=O)O)c1`: the IC50 against Steryl-sulfatase amounted to 12 µM.
As for `Oc1ccccc1/C=N/NC(=S)NC1CCCCC1`, in data set [1], the pKa came to 9.8.
As to `COc1c2c(c(O)c3c1C(=O)c1c(cc(O)c(C)c1O)C3=O)-c1c(cc(/C=N/NC(=S)NC3CCCCC3)c(C(=O)O)c1O)CC2` [MHL CYCLOHEXYLTHIOSEMICARBAZONE], the IC50 with HeLa and in the data set on K562 was greater than 50 µg/mL each time. In the data set filed under Gallus gallus, this molecule had an Activity greater than 50 mg/kg.
On Steryl-sulfatase, `C/C(=N\NC(=S)NC1CCCCC1)c1ccccc1C(=O)O` displayed an IC50 greater than 100 µM.
`O=C(N/N=C/c1cccc(C(=O)O)c1)NC1CCCCC1` had an IC50 at Steryl-sulfatase greater than 100 µM.
In turn, `COc1c(C)ccc(/C=N/NC(=S)NC2CCCCC2)c1C(=O)O` displayed an IC50 at Steryl-sulfatase greater than 100 µM.
On to `CCCCNC(=S)N/N=C/c1ccccc1C(=O)O`, for which the result in data set [2] was inactive.
`COc1cccc(/C=N/NC(=S)NC2CCCCC2)c1C(=O)O` registered an IC50 against Steryl-sulfatase greater than 100 µM.

B1: Steryl-sulfatase (Homo sapiens), P08842 (protein)
chain: MPLRKMKIPFLLLFFLWEAESHAASRPNIILVMADDLGIGDPGCYGNKTIRTPNIDRLASGGVKLTQHLAASPLCTPSRAAFMTGRYPVRSGMASWSRTGVFLFTASSGGLPTDEITFAKLLKDQGYSTALIGKWHLGMSCHSKTDFCHHPLHHGFNYFYGISLTNLRDCKPGEGSVFTTGFKRLVFLPLQIVGVTLLTLAALNCLGLLHVPLGVFFSLLFLAALILTLFLGFLHYFRPLNCFMMRNYEIIQQPMSYDNLTQRLTVEAAQFIQRNTETPFLLVLSYLHVHTALFSSKDFAGKSQHGVYGDAVEEMDWSVGQILNLLDELRLANDTLIYFTSDQGAHVEEVSSKGEIHGGSNGIYKGGKANNWEGGIRVPGILRWPRVIQAGQKIDEPTSNMDIFPTVAKLAGAPLPEDRIIDGRDLMPLLEGKSQRSDHEFLFHYCNAYLNAVRWHPQNSTSIWKAFFFTPNFNPVGSNGCFATHVCFCFGSYVTHHDPPLLFDISKDPRERNPLTPASEPRFYEILKVMQEAADRHTQTLPEVPDQFSWNNFLWKPWLQLCCPSTGLSCQCDREKQDKRLSR
Turning to B1, the Km in data set [3] stood at 27 µM.
